Measured values reported in ChEMBL document CHEMBL4020714, “Design, synthesis, and evaluation of curcumin derivatives as Nrf2 activators and cytoprotectors against oxidative death” (Eur J Med Chem, 2017).
Active and inactive are the calls of the source. The calls are words filed in the database; no cut-off is given here.

Key:
[1] = Stability of the compound in PBS at 40 uM at pH 7.4 at 25 degC measured for 30 mins by UV-Vis spectrophotometric analysis; format: physicochemical; details: buffer, pH 7.4, 0.5 h
Summary of the method: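 Compound at 40 μM in PBS (pH 7.4) at 25 °C. UV-visible absorption spectra recorded every 2 min for 30 min against blanks of solution plus DMSO.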

[2] = target: T1, Nuclear factor erythroid 2-related factor 2 (Homo sapiens) (UniProt Q16236); assay: Activation of Nrf2 in human HepG2 cells assessed as cytoprotection against t-BHP-induced oxidative cell death incubated for 24 hrs followed by compound removal with subsequent incubation with 900 uM of t-BHP for 6 hrs by MTT assay; format: cell-based
T1 sequence (whole entry): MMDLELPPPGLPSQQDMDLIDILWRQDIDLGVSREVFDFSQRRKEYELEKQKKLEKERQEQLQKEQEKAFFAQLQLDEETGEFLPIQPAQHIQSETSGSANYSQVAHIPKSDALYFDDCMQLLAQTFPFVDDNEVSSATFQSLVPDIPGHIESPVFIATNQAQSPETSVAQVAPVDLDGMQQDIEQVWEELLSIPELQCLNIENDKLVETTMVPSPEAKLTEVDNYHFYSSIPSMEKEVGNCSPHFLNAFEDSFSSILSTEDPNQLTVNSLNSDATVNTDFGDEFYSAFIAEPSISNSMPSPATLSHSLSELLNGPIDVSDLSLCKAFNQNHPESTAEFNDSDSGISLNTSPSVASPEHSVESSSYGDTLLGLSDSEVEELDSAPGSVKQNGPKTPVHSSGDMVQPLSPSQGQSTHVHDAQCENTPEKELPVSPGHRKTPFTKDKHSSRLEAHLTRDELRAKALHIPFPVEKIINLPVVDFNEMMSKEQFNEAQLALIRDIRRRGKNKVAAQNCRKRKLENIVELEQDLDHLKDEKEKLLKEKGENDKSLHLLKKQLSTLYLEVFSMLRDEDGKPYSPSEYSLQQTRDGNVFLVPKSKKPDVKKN
Summary of the method: (§1)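 HepG2 cells (5×10^3/well) seeded and grown 24 h in 1640 medium with 10% FBS at 37 °C and 5% CO2. Compound is added for 24 h, then removed, and cells are challenged with 900 μM t-BHP for 6 h at 37 °C. MTT (0.5 mg/mL) is added for 4 h, formazan dissolved in DMSO, and absorbance read at 570 nm. Where used, inhibitors are added 1 h before compound. Mean ± SD of three independent experiments.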

[3] = test system: HepG2; assay: Antioxidant activity against t-BHP-induced oxidative stress in human HepG2 cells assessed as inhibition of intracellular ROS accumulation incubated for 24 hrs followed by t-BHP addition for 3 hrs by DCFH-DA staining based flow cytometric analysis; format: functional, cell-based
Summary of the method: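 HepG2 cells (4×10^5/well) exposed to compound (1.25, 2.5 or 5 μM) or DMSO for 24 h, then to 900 μM t-BHP for 3 h. Cells collected, stained with 3 μM DCFH-DA for 30 min at 37 °C in the dark, washed with PBS, and analysed at once by flow cytometry (FITC channel). Values normalised to the corresponding control.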

[4] = target: T1, Nuclear factor erythroid 2-related factor 2 (Homo sapiens); assay: Activation of Nrf2 in human HepG2 cells assessed as increase in nuclear Nrf2 expression level after 3 hrs by Western blot analysis; format: cell-based
Summary of the method: (§2)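 HepG2 cells (2×10^6/well) treated at the indicated concentrations and times. Whole-cell lysates, or nuclear and cytoplasmic fractions, are prepared and quantified by BCA. Samples are run at 40 μg/lane on 12% SDS-PAGE, transferred to nitrocellulose, probed with specific antibodies and HRP secondary (1/5000), and detected by ECL. Where used, LY294002 (15 μM), SP600125 (25 μM) or DTT (400 μM) is added 1 h before compound.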

[5] = target: T1, Nuclear factor erythroid 2-related factor 2 (Homo sapiens); assay: Activation of Nrf2 in human HepG2 cells assessed as increase in GCLC expression level at 5 uM by Western blot analysis; format: cell-based; details: TDE = time-dependent effect; summary of the method: as §2
[6] = target: T1, Nuclear factor erythroid 2-related factor 2 (Homo sapiens); assay: Activation of Nrf2 in human HepG2 cells assessed as increase in HO-1 expression level at 5 uM by Western blot analysis; format: cell-based; details: TDE = time-dependent effect; summary of the method: as §2
[7] = target: T1, Nuclear factor erythroid 2-related factor 2 (Homo sapiens); assay: Activation of Nrf2 in human HepG2 cells assessed as increase in HO-1 expression level after 24 hrs by Western blot analysis; format: cell-based; summary of the method: as §2
[8] = target: T1, Nuclear factor erythroid 2-related factor 2 (Homo sapiens); assay: Activation of Nrf2 in human HepG2 cells assessed as increase in GCLM expression level after 24 hrs by Western blot analysis; format: cell-based; summary of the method: as §2
[9] = target: T1, Nuclear factor erythroid 2-related factor 2 (Homo sapiens); assay: (§3) Activation of Nrf2 in human HepG2 cells assessed as cytoprotection against t-BHP-induced oxidative cell death at 5 uM incubated for 24 hrs followed by compound removal with subsequent incubation with 900 uM of t-BHP for 6 hrs in presence of 100 nM Nrf2 inhibitor TRG for 1 hr prior to compound treatment by MTT assay; format: cell-based; summary of the method: as §1
[10] = target: c-Jun N-terminal kinase, JNK (Homo sapiens) (UniProt P45983+P53779+P45984); assay: Induction of JNK phosphorylation in human HepG2 cells at 5 uM by Western blot analysis; format: cell-based; details: TDE = time-dependent effect; summary of the method: as §2
[11] = target: T1, Nuclear factor erythroid 2-related factor 2 (Homo sapiens); assay: as §3, with “15 uM PI3K/Akt” for “100 nM Nrf2”, “LY294002” for “TRG”; format: cell-based; summary of the method: as §1
[12] = target: T1, Nuclear factor erythroid 2-related factor 2 (Homo sapiens); assay: Activation of Nrf2 in human HepG2 cells assessed as increase in HO-1 expression level at 5 uM in presence of 15 uM PI3K/Akt inhibitor LY294002 for 1 hr prior to compound treatment by Western blot analysis; format: cell-based; summary of the method: as §2
[13] = target: T1, Nuclear factor erythroid 2-related factor 2 (Homo sapiens); assay: Activation of Nrf2 in human HepG2 cells assessed as increase in GCLC expression level at 5 uM in presence of 15 uM PI3K/Akt inhibitor LY294002 for 1 hr prior to compound treatment by Western blot analysis; format: cell-based; summary of the method: as §2
[14] = target: T1, Nuclear factor erythroid 2-related factor 2 (Homo sapiens); assay: Activation of Nrf2 in human HepG2 cells assessed as increase in GCLM expression level at 5 uM in presence of 15 uM PI3K/Akt inhibitor LY294002 for 1 hr prior to compound treatment by Western blot analysis; format: cell-based; summary of the method: as §2
[15] = target: Kelch-like ECH-associated protein 1 (Homo sapiens) (UniProt Q14145); assay: Induction of keap1-dependent Nrf2 stabilization in human HepG2 cells assessed as prolonged half life of Nrf2 at 5 uM pretreated for 3 hrs followed by coincubation with 5 ug/ml cycloheximide for 24 hrs by Western blot analysis relative to control; format: cell-based
Sequence of Kelch-like ECH-associated protein 1 (Homo sapiens) (Q14145 whole entry): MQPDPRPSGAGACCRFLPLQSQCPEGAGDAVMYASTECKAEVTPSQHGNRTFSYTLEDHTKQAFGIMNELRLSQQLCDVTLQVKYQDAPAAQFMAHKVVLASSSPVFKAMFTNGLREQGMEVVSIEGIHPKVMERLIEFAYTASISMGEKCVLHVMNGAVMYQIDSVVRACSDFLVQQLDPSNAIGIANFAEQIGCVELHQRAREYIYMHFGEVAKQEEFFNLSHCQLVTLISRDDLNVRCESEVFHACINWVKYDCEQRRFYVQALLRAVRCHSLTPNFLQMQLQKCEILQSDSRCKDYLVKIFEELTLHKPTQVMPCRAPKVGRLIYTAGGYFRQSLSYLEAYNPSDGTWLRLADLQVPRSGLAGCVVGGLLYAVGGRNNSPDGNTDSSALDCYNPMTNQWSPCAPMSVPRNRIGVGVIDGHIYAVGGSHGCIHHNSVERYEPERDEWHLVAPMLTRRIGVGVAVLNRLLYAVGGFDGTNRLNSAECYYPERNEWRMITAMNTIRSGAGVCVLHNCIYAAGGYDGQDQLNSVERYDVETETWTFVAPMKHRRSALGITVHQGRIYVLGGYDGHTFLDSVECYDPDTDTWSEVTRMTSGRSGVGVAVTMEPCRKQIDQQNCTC
Summary of the method: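 HepG2 cells pretreated with or without 5 μM compound for 3 h, then given 5 μg/mL cycloheximide for the indicated periods (up to 24 h). Total lysates are immunoblotted for Nrf2. Half-life is obtained by fitting a single-phase decay model.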

[16] = target: Kelch-like ECH-associated protein 1 (Homo sapiens) (UniProt Q14145); assay: Induction of keap1-dependent Nrf2 stabilization in human HepG2 cells assessed as upregulation of total Nrf2 expression at 5 uM by Western blot analysis; format: cell-based; details: TDE = time-dependent effect; summary of the method: as §2
[17] = target: T1, Nuclear factor erythroid 2-related factor 2 (Homo sapiens); assay: as §3, with “uM iron chelator DFO” for “nM Nrf2 inhibitor TRG”; format: cell-based; summary of the method: as §1
[18] = target: T1, Nuclear factor erythroid 2-related factor 2 (Homo sapiens); assay: Activation of Nrf2 in human HepG2 cells assessed as increase in GCLC expression level after 3 hrs by Western blot analysis; format: cell-based; summary of the method: as §2
[19] = target: T1, Nuclear factor erythroid 2-related factor 2 (Homo sapiens); assay: Activation of Nrf2 in human HepG2 cells assessed as increase in GCLM expression level after 3 hrs by Western blot analysis; format: cell-based; summary of the method: as §2

CC(C)(C(=O)/C=C/c1ccc(O)c(O)c1)C(=O)/C=C/c1ccc(O)c(O)c1
Stability [1]: Stable
Activity [2]: Dose-dependent effect
inhibition [3]: Dose-dependent effect
Activity [4]: Dose-dependent effect
Activity [5]: Tde
Activity [6]: Tde
Activity [7]: Dose-dependent effect
Activity [8]: Dose-dependent effect
Activity [9]: inactive
Activity [10]: Tde
Activity [11]: inactive
Activity [12]: inactive
Activity [13]: inactive
Activity [14]: inactive
fold change (FC) [15]: 2.6
Activity [16]: Tde
Activity [17]: inactive
Activity [18]: Active
Activity [19]: Active
